Measurements of several laboratories.
Lines come from different studies, so protocols differ. pIC50: −log10 of the molar value.
Target: Acetylcholinesterase (ACHE, Homo sapiens, UniProt P22303)
Observed: enzyme activity
Action: inhibitor

`CC(C)c1cc2c(c(O)c1O)[C@@]13CCCC(C)(C)[C@@H]1[C@@H](O)[C@@H]2OC3=O` gave a pIC50 of 9.01.
`O=c1cc(CSc2ccc(N=Cc3cccc(O)c3)cc2)occ1O` has a pIC50 of 5.44 (Ellman).
With `COc1cc(-c2nc3ccccc3s2)cc(NC(C)=O)c1OCC(=O)N[C@H](C(=O)O)C(C)C` the pIC50 was under 3.57 (Ellman).
The pIC50 of `CCOc1cccc(NC(=O)CSc2nnc(COc3ccc4ccccc4c3)n2-c2ccccc2)c1` is reported as 5.94 (Ellman).
For `CC(C)c1cc2c(c(O)c1O)[C@@]13CCCC(C)(C)[C@@H]1[C@H](OC3=O)[C@H]2O`, the pIC50 was 9.13.
`Cc1cccc(C)c1NC(=O)CSc1nnc(COc2ccc3ccccc3c2)n1-c1ccccc1` gave a pIC50 of 6.00 (Ellman).
The pIC50 of `O=c1cc(CSc2ccc(N=Cc3cccc(F)c3)cc2)occ1O` is reported as 4.58 (Ellman).
With `COc1cc(-c2nc3ccccc3s2)cc2c1OCC(=O)N2CC(=O)NCC(=O)O` the pIC50 was under 3.52 (Ellman).
`Cc1ccc(NC(=O)CSc2nnc(COc3ccc4ccccc4c3)n2-c2ccccc2)c(C)c1` gave a pIC50 of 6.16 (Ellman).
For `O=c1cc(CSc2ccc(N=Cc3ccccc3F)cc2)occ1O`, the pIC50 was 5.39 (Ellman).
For `CC(=O)c1c(C)c2cnc(Nc3ccc(C4CCN(CCS(C)(=O)=O)CC4)cn3)nc2n(C2CCCC2)c1=O`, the pIC50 was 6.60.
The pIC50 of `COc1cc(-c2nc3ccccc3s2)cc2c1OCC(=O)N2CC(=O)N[C@@H](Cc1ccccc1)C(=O)O` is reported as under 3.61 (Ellman).
With `O=c1cc(CSc2ccc(N=Cc3cccc(Cl)c3)cc2)occ1O` the pIC50 was 4.88 (Ellman).
For `COc1cc(-c2nc3ccccc3s2)cc2c1OCC(=O)N2CC(=O)N[C@@H](C)C(=O)O`, the pIC50 was under 3.54 (Ellman).
`O=c1cc(CSc2ccc(N=Cc3ccc(Cl)cc3)cc2)occ1O` gave a pIC50 of 5.88 (Ellman).
The pIC50 of `CCOc1ccc(NC(=O)CSc2nnc(COc3ccc4ccccc4c3)n2-c2ccccc2)cc1` is reported as 6.09 (Ellman).
